Key:
Format in all cases: functional
[1] = system: HL-60(TB); test: Growth inhibition of human HL-60(TB) cells assessed as cell growth at 10 '-5 M after 48 hrs by sulforhodamine B assay; conditions: HL-60, 48 h, read-out: Activity
Outline: (§1)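 Five-dose NCI protocol with final concentrations of 0.01–100 µM and drug diluted from a DMSO stock (400× the top concentration) in medium with gentamicin. Cells were pre-incubated 24 h, then exposed 48 h at 37 °C. Suspension cells were fixed with 16% final TCA, SRB-stained and read at 515 nm. Percentage growth at each level was [(Ti−Tz)/(C−Tz)]×100, or [(Ti−Tz)/Tz]×100 when Ti < Tz.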

[2] = system: PC-3; test: Growth inhibition of human PC3 cells assessed as cell growth at 10 '-8 M after 48 hrs by sulforhodamine B assay; conditions: PC-3, 48 h, read-out: Activity
[3] = system: MOLT-4; test: Growth inhibition of human MOLT4 cells assessed as cell growth at 10 '-6 M after 48 hrs by sulforhodamine B assay; conditions: MOLT-4, 48 h, read-out: Activity
[4] = system: SF-539; test: Growth inhibition of human SF539 cells assessed as cell growth at 10 '-8 M after 48 hrs by sulforhodamine B assay; conditions: SF-539, 48 h, read-out: Activity
[5] = system: HL-60(TB); test: Growth inhibition of human HL-60(TB) cells assessed as cell growth at 10 '-7 M after 48 hrs by sulforhodamine B assay; conditions: HL-60, 48 h, read-out: Activity; outline: as §1
[6] = system: SK-MEL-28; test: Growth inhibition of human SK-MEL-28 cells assessed as growth inhibition at 10 uM after 48 hrs by sulforhodamine B assay; conditions: SK-MEL-28, 48 h, read-out: GI
[7] = system: MOLT-4; test: Growth inhibition of human MOLT4 cells assessed as growth inhibition at 10 uM after 48 hrs by sulforhodamine B assay; conditions: MOLT-4, 48 h, read-out: GI
[8] = system: MDA-MB-468; test: Growth inhibition of human MDA-MB-468 cells assessed as cell growth at 10 '-4 M after 48 hrs by sulforhodamine B assay; conditions: MDA-MB-468, 48 h, read-out: Activity
[9] = system: SK-MEL-28; test: Growth inhibition of human SK-MEL-28 cells assessed as cell growth at 10 '-8 M after 48 hrs by sulforhodamine B assay; conditions: SK-MEL-28, 48 h, read-out: Activity
[10] = system: RPMI-8226; test: Growth inhibition of human RPMI8226 cells after 48 hrs by sulforhodamine B assay; conditions: RPMI-8226, 48 h
[11] = system: K562; test: Growth inhibition of human K562 cells assessed as growth inhibition at 10 uM after 48 hrs by sulforhodamine B assay; conditions: K562, 48 h, read-out: GI
[12] = Growth inhibition of human HCC2998 cells assessed as cell growth at 10 '-5 M after 48 hrs by sulforhodamine B assay; conditions: HCC 2998, 48 h, read-out: Activity
[13] = system: HCT-15; test: Growth inhibition of human HCT15 cells assessed as cell growth at 10 '-4 M after 48 hrs by sulforhodamine B assay; conditions: HCT-15, 48 h, read-out: Activity
[14] = system: COLO 205; test: Growth inhibition of human COLO205 cells assessed as cell growth at 10 '-8 M after 48 hrs by sulforhodamine B assay; conditions: COLO 205, 48 h, read-out: Activity
[15] = system: SNB-75; test: Growth inhibition of human SNB75 cells assessed as cell growth at 10 '-4 M after 48 hrs by sulforhodamine B assay; conditions: SNB-75, 48 h, read-out: Activity
[16] = system: HOP-62; test: Growth inhibition of human HOP62 cells assessed as cell growth at 10 '-5 M after 48 hrs by sulforhodamine B assay; conditions: HOP-62, 48 h, read-out: Activity
[17] = system: UACC-62; test: Growth inhibition of human UACC62 cells assessed as growth inhibition at 10 uM after 48 hrs by sulforhodamine B assay; conditions: UACC-62, 48 h, read-out: GI
[18] = system: MDA-MB-468; test: Growth inhibition of human MDA-MB-468 cells assessed as cell growth at 10 '-8 M after 48 hrs by sulforhodamine B assay; conditions: MDA-MB-468, 48 h, read-out: Activity
[19] = system: UACC-257; test: Growth inhibition of human UACC257 cells assessed as cell growth at 10 '-4 M after 48 hrs by sulforhodamine B assay; conditions: UACC-257, 48 h, read-out: Activity
[20] = system: DU-145; test: Growth inhibition of human DU145 cells assessed as cell growth at 10 '-8 M after 48 hrs by sulforhodamine B assay; conditions: DU-145, 48 h, read-out: Activity
[21] = system: LOX IMVI; test: Growth inhibition of human LOXIMVI cells assessed as cell growth at 10 '-8 M after 48 hrs by sulforhodamine B assay; conditions: read-out: Activity
[22] = system: CAKI-1; test: Growth inhibition of human CAKI-1 cells assessed as cell growth at 10 '-6 M after 48 hrs by sulforhodamine B assay; conditions: CAKI-1, 48 h, read-out: Activity
Outline: (§2)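 Percent growth at each of the five concentrations of the 48 h continuous-exposure NCI SRB screen. Drug stocks were in DMSO at 400× the top final concentration and diluted in medium with gentamicin. Growth was calculated as [(Ti-Tz)/(C-Tz)]×100 when Ti ≥ Tz, or [(Ti-Tz)/Tz]×100 when Ti < Tz. Tz plates were fixed at drug addition; untreated wells served as control. Absorbance was read at 515 nm.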

[23] = system: NCI-H23; test: Growth inhibition of human NCI-H23 cells assessed as cell growth at 10 '-7 M after 48 hrs by sulforhodamine B assay; conditions: NCI-H23, 48 h, read-out: Activity
[24] = Growth inhibition of human Hs 578T cells after 48 hrs by sulforhodamine B assay
Outline: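 NCI 60-cell-line five-dose screen. Cells were plated at 5,000–40,000/well by doubling time and grown 24 h at 37 °C, 5% CO2. Time-zero plates were TCA-fixed. Drug from DMSO stock was tested at 0.01, 0.1, 1, 10 and 100 µM final for 48 h continuous exposure. Read-out was SRB at 515 nm. GI50 is the concentration giving 50% reduction in net protein increase versus untreated control.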

[25] = system: 786-0; test: Growth inhibition of human 786-0 cells assessed as cell growth at 10 '-5 M after 48 hrs by sulforhodamine B assay; conditions: 786-0, 48 h, read-out: Activity; outline: as §2
[26] = system: U-251; test: Growth inhibition of human U251 cells assessed as cell growth at 10 '-7 M after 48 hrs by sulforhodamine B assay; conditions: U-251, 48 h, read-out: Activity
[27] = system: A498; test: Growth inhibition of human A498 cells assessed as cell growth at 10 '-4 M after 48 hrs by sulforhodamine B assay; conditions: A498, 48 h, read-out: Activity; outline: as §2
[28] = system: SF-539; test: Growth inhibition of human SF539 cells assessed as cell growth at 10 '-5 M after 48 hrs by sulforhodamine B assay; conditions: SF-539, 48 h, read-out: Activity
[29] = system: NCI-H322M; test: Growth inhibition of human NCI-H322M cells assessed as growth inhibition at 10 uM after 48 hrs by sulforhodamine B assay; conditions: read-out: GI
[30] = read-out: LD50 (the source's name)

Cc1cc(=O)oc2cc(OCCn3c(C)nn(-c4ccc(Cl)cc4)c3=O)ccc12
growth at 10 µM [1]: -1%
growth at 0.01 µM [2]: 97%
growth at 1 µM [3]: 100%
growth at 0.01 µM [4]: 102%
growth at 0.1 µM [5]: 104%
inhibition of growth at 10 µM [6]: 59.2%
inhibition of growth at 10 µM [7]: 62.4%
growth at 100 µM [8]: -5%
growth at 0.01 µM [9]: 105%
GI50 [10]: 1100 nM
TGI [10]: > 1000 nM
CC50 [10, 30]: > 1000 nM
inhibition of growth at 10 µM [11]: 83.7%
growth at 10 µM [12]: 29%
growth at 100 µM [13]: 25%
growth at 0.01 µM [14]: 102%
growth at 100 µM [15]: -25%
growth at 10 µM [16]: 8%
inhibition of growth at 10 µM [17]: 56.7%
growth at 0.01 µM [18]: 94%
growth at 100 µM [19]: 53%
growth at 0.01 µM [20]: 111%
growth at 0.01 µM [21]: 96%
growth at 1 µM [22]: 68%
growth at 0.1 µM [23]: 91%
GI50 [24]: 2820 nM
TGI [24]: > 1000 nM
CC50 [24, 30]: > 1000 nM
growth at 10 µM [25]: 35%
growth at 0.1 µM [26]: 97%
growth at 100 µM [27]: -8%
growth at 10 µM [28]: 25%
inhibition of growth at 10 µM [29]: 41.3%
